Measurements published in ChEMBL document CHEMBL5252518, “Correlation of in Situ Oxazolidine Formation with Highly Synergistic Cytotoxicity and DNA Cross-Linking in Cancer Cells from Combinations of Doxorubicin and Formaldehyde” (J Med Chem, 2016).
pIC50: −log10 of the molar value. Each block holds one compound with its values, some of them ahead of it. Active and inactive are the calls of the source. The calls are words filed in the database; no cut-off is given here.

What was measured:
[1] = system: MIA PaCa-2; test: Synergistic cytotoxicity against doxorubicin-sensitive human MIA PaCa-2 cells assessed as inhibition of cell growth incubated for 90 mins in presence of formaldehyde by crystal violet staining assay; format: functional, cell-based; conditions: MIA PaCa-2, 1.5 h
[2] = system: NCI/ADR-RES; test: Induction of DNA damage in hydrogen peroxide induced human NCI/ADR-RES cells assessed as increase in comet tail density at 100 uM incubated for 90 mins by comet assay; format: functional, cell-based
[3] = system: NCI/ADR-RES; test: Cytotoxicity against doxorubicin-resistant human NCI/ADR-RES cells assessed as inhibition of cell growth incubated for 90 mins by crystal violet staining assay; format: functional, cell-based; conditions: 1.5 h; for pIC50: read-out: IC50; for IC50: read-out: pIC50 (converted)
[4] = Genotoxicity in doxorubicin-resistant human NCI/ADR-RES cells assessed as increase in DNA damage at 100 uM incubated for 90 mins by comet assay; format: toxicity, cell-based; conditions: 1.5 h
In short: (§1)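 Cells were trypsinized as one bulk population, split into treatment groups and drug-treated in suspension for 90 min. They were then promptly embedded in agarose, lysed and electrophoresed under alkaline conditions (alkaline single-cell gel electrophoresis). After staining, DNA strand breaks were scored as comet tail stain density.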

[5] = system: MIA PaCa-2; test: Cytotoxicity against doxorubicin-sensitive human MIA PaCa-2 cells assessed as inhibition of cell growth incubated for 90 mins by crystal violet staining assay; format: functional, cell-based; conditions: MIA PaCa-2, 1.5 h; for pIC50: read-out: IC50; for IC50: read-out: pIC50 (converted)
[6] = Genotoxicity in doxorubicin-sensitive human MIA PaCa-2 cells assessed as increase in DNA damage at 100 uM incubated for 90 mins by comet assay; format: toxicity, cell-based; conditions: mia paca-2, 1.5 h; in short: as §1
[7] = system: DNA; test: Induction of DNA interstrand cross-linking in hydrogen peroxide induced human NCI/ADR-RES cells assessed as decrease in comet tail density at 10 uM incubated for 90 mins by comet assay; format: functional, cell-based
[8] = system: MIA PaCa-2; test: Cytotoxicity against doxorubicin-sensitive human MIA PaCa-2 cells assessed as inhibition of cell growth incubated for 30 mins by crystal violet staining assay; conditions: MIA PaCa-2, 0.5 h
[9] = Genotoxicity in doxorubicin-sensitive human MIA PaCa-2 cells assessed as increase in tail DNA density at 250 uM incubated for 90 mins by comet assay; format: toxicity, cell-based; conditions: mia paca-2, 1.5 h
In short: (§2)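 Alkaline single-cell gel electrophoresis (comet) assay. A bulk population of cells was trypsinized, then split into treatment groups and treated in suspension for 90 min. After the drug was removed, cells were promptly embedded in agarose, lysed and electrophoresed under alkaline conditions. Gels were then stained, and the stain density in the comet tail was scored as DNA strand-break content.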

[10] = system: DNA; test: Induction of DNA (unknown origin) expressed in Escherichia coli DH5alpha interstrand cross-linking assessed as inhibition of NotI-induced DNA digestion at 1.5 to 8 uM incubated for 30 mins by agarose gel electrophoresis based restriction endonuclease digestion assay; format: functional; conditions: dose 1.5-8 µM
[11] = Genotoxicity in doxorubicin-sensitive human MIA PaCa-2 cells assessed as increase in tail DNA density at 10 uM incubated for 90 mins by comet assay; format: toxicity, cell-based; conditions: mia paca-2, 1.5 h; in short: as §2
[12] = system: DNA; test: Induction of DNA (unknown origin) expressed in Escherichia coli DH5alpha interstrand cross-linking assessed as inhibition of NdeI-induced DNA digestion at 1.5 to 8 uM incubated for 30 mins by agarose gel electrophoresis based restriction endonuclease digestion assay; format: functional; conditions: dose 1.5-8 µM
[13] = Genotoxicity in doxorubicin-resistant human NCI/ADR-RES cells assessed as increase in tail DNA density at 250 uM incubated for 90 mins by comet assay; format: toxicity, cell-based; conditions: 1.5 h; in short: as §2
[14] = Genotoxicity in doxorubicin-resistant human NCI/ADR-RES cells assessed as increase in tail DNA density at 10 uM incubated for 90 mins by comet assay; format: toxicity, cell-based; conditions: 1.5 h; in short: as §2
[15] = system: NCI/ADR-RES; test: Cytotoxicity against doxorubicin-resistant human NCI/ADR-RES cells assessed as fold change in IC50 incubated for 3 hrs in presence of pig liver esterase by crystal violet staining assay relative to Doxsaliform; format: functional
[16] = system: NCI/ADR-RES; test: Cytotoxicity against doxorubicin-resistant human NCI/ADR-RES cells assessed as inhibition of cell growth incubated for 3 hrs by crystal violet staining assay; format: functional, cell-based
[17] = system: NCI/ADR-RES; test: Cytotoxicity against doxorubicin-resistant human NCI/ADR-RES cells assessed as fold change in IC50 incubated for 3 hrs in presence of pig liver esterase by crystal violet staining assay; format: functional
[18] = system: NCI/ADR-RES; test: Cytotoxicity against doxorubicin-resistant human NCI/ADR-RES cells assessed as inhibition of cell growth incubated for 3 hrs in presence of pig liver esterase by crystal violet staining assay; format: functional, cell-based
[19] = Prodrug conversion in pig liver assessed as esterase-mediated Doxazolidine formation by measuring its half life at 1 uM by HPLC analysis; format: ADME, tissue-based, Sus scrofa
[20] = system: NCI/ADR-RES; test: Cytotoxicity against doxorubicin-resistant human NCI/ADR-RES cells assessed as inhibition of cell growth incubated for 30 mins by crystal violet staining assay; format: functional, cell-based; conditions: 0.5 h
[21] = system: MIA PaCa-2; test: Synergistic cytotoxicity against doxorubicin-sensitive human MIA PaCa-2 cells assessed as cell survival incubated for 90 mins in presence of formaldehyde by crystal violet staining assay; format: functional; conditions: 1.5 h
[22] = system: MIA PaCa-2; test: Synergistic cytotoxicity against doxorubicin-sensitive human MIA PaCa-2 cells assessed as fold change in IC50 incubated for 90 mins in presence of formaldehyde by crystal violet staining assay; format: functional; conditions: 1.5 h
[23] = system: NCI/ADR-RES; test: Synergistic cytotoxicity against doxorubicin-resistant human NCI/ADR-RES cells assessed as fold change in IC50 incubated for 90 mins in presence of formaldehyde by crystal violet staining assay; conditions: 1.5 h
[24] = system: NCI/ADR-RES; test: Synergistic cytotoxicity against doxorubicin-resistant human NCI/ADR-RES cells assessed as combination index incubated for 90 mins in presence of formaldehyde by crystal violet staining assay; conditions: 1.5 h
[25] = system: MIA PaCa-2; test: Synergistic cytotoxicity against doxorubicin-sensitive human MIA PaCa-2 cells assessed as combination index incubated for 90 mins in presence of formaldehyde by crystal violet staining assay; format: functional; conditions: 1.5 h
[26] = system: NCI/ADR-RES; test: Synergistic cytotoxicity against doxorubicin-resistant human NCI/ADR-RES cells assessed as fold change in IC50 incubated for 90 mins in presence of formaldehyde low concentration by crystal violet staining assay; conditions: 1.5 h
[27] = system: NCI/ADR-RES; test: Synergistic cytotoxicity against doxorubicin-resistant human NCI/ADR-RES cells assessed as fold change in IC50 incubated for 30 mins in presence of formaldehyde by crystal violet staining assay; conditions: 0.5 h
[28] = Half life of compound; format: physicochemical
[29] = system: MIA PaCa-2; test: Synergistic cytotoxicity against doxorubicin-sensitive human MIA PaCa-2 cells assessed as inhibition of cell growth incubated for 90 mins in presence of epirubicin by crystal violet staining assay; conditions: MIA PaCa-2, 1.5 h

Structure (SMILES): COc1cccc2c1C(=O)c1c(O)c3c(c(O)c1C2=O)C[C@@](O)(C(=O)CO)C[C@@H]3O[C@H]1C[C@H](N)[C@@H](O)[C@H](C)O1 [EPIRUBICIN]
pIC50 [1]: 6.30
Activity [2]: Active
pIC50 [3]: 6.20
IC50 [3]: 631 nM
Activity [4]: Toxic
pIC50 [5]: < 4.00
Activity [6]: Toxic

Structure (SMILES): COc1cccc2c1C(=O)c1c(O)c3c(c(O)c1C2=O)C[C@@](O)(C(=O)CO)C[C@@H]3O[C@H]1C[C@@H]2NCO[C@@H]2[C@H](C)O1 [DOXAZOLIDINE]
Activity [7]: Active
pIC50 [8]: 4.29
pIC50 [3]: 7.32
IC50 [3]: 50.1 nM
Activity [9]: Non-Toxic
Activity [10]: Active
Activity [11]: Non-Toxic
pIC50 [5]: 7.66
IC50 [5]: 20 nM
Activity [12]: Active
Activity [13]: Non-Toxic
Activity [14]: Non-Toxic

t1/2 [19]: 24 min
Structure (SMILES): CCCCCOC(=O)Nc1ccc(COC(=O)N2CO[C@@H]3[C@H](C)O[C@@H](O[C@H]4C[C@](O)(C(=O)CO)Cc5c(O)c6c(c(O)c54)C(=O)c4c(OC)cccc4C6=O)C[C@@H]32)cc1
fold change (FC) [15]: 25
pIC50 [16]: 5.70
fold change (FC) [17]: 30
pIC50 [18]: 8.52

Structure (SMILES): COc1cccc2c1C(=O)c1c(O)c3c(c(O)c1C2=O)C[C@@](O)(C(=O)CO)C[C@@H]3O[C@H]1C[C@H](N)[C@H](O)[C@H](C)O1 [DOXORUBICIN]
pIC50 [20]: 3.66
Activity [21]: 75%
fold change (FC) [22]: 3.5
fold change (FC) [23]: 55
pIC50 [8]: 5.40
Activity [2]: Active
CI [24]: 0.02
pIC50 [3]: 6.21
IC50 [3]: 617 nM
CI [25]: 0.4
Activity [10]: Active
fold change (FC) [26]: 2.5
Activity [4]: Toxic
pIC50 [5]: 4.18
IC50 [5]: 63100 nM
fold change (FC) [27]: 9
Activity [12]: Active
Activity [6]: Toxic

half-life [28]: 57 min
Structure (SMILES): COc1cccc2c1C(=O)c1c(O)c3c(c(O)c1C2=O)C[C@@](O)(C(=O)CO)C[C@@H]3O[C@H]1C[C@H](NCNC(=O)c2ccccc2O)[C@H](O)[C@H](C)O1
pIC50 [16]: 3.10

Structure (SMILES): C=O [FORMALDEHYDE]
pIC50 [20]: 3.22
pIC50 [29]: 6.30
pIC50 [3]: 3.28
IC50 [3]: 501000 nM
pIC50 [5]: 3.21
IC50 [5]: 631000 nM
